Measurements: ChEMBL document CHEMBL4400546, “A Cinchona Alkaloid Antibiotic That Appears To Target ATP Synthase in Streptococcus pneumoniae” (J Med Chem, 2019)
≈ marks a conversion by molar mass, not a printed value.

Key:
[1] = Elimination half life in ICR mouse at 25 mg/kg, po via bolus administration by LC-MS/MS analysis; type: ADME, organism-based; details: in vivo, read-out: beta t1/2 (converted)
In short: (§1)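 Single-dose PK in male ICR mice, bolus p.o. 25 mg/kg or i.v. 2.5 mg/kg. Plasma concentration followed over time, n = 3. Parameters derived by noncompartmental analysis of the concentration–time curves. Oral bioavailability calculated from AUC.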

[2] = AUCt in ICR mouse at 2.5 mg/kg, iv by LC-MS/MS analysis; type: ADME, organism-based; details: in vivo; in short: as §1
[3] = Oral bioavailability in ICR mouse at 25 mg/kg via bolus administration by LC-MS/MS analysis; type: ADME, organism-based; details: in vivo
In short: (§2)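 Male ICR mice, single oral bolus at 25 mg/kg. Serum concentration-time profiles (n = 3) analysed by noncompartmental analysis.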

[4] = Cmax in ICR mouse at 25 mg/kg, po via bolus administration by LC-MS/MS analysis; type: ADME, organism-based; parameters: dose 25 mg/kg, route oral; details: in vivo; in short: as §1
[5] = Cmax in ICR mouse at 2.5 mg/kg, iv by LC-MS/MS analysis; type: ADME, organism-based; parameters: dose 2.5 mg/kg, route intravenous; details: in vivo; in short: as §1
Streptococcus pneumoniae [6] = assay: Antibacterial activity against Streptococcus pneumoniae D39 after 20 hrs by CLSI-based microdilution method; type: functional; details: D39, 20 h
[7] = AUCt in ICR mouse at 25 mg/kg, po via bolus administration by LC-MS/MS analysis; type: ADME, organism-based; details: in vivo; in short: as §1
[8] = Volume of distribution at steady state in ICR mouse at 2.5 mg/kg, iv by LC-MS/MS analysis; type: ADME, organism-based; details: in vivo, read-out: Vdss
In short: (§3)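 Male ICR mice, single i.v. bolus at 2.5 mg/kg. Serum concentration-time curves (n = 3) analysed noncompartmentally to give Tmax and steady-state volume of distribution.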

[9] = Drug metabolism in ICR mouse liver microsomes assessed as ) 6-(cyclobutoxy)-4-[(R)-hydroxy-[(1S,2S,4S,5Z)-5-(2-hydroxyethylidene)quinuclidin-2-yl]methyl]-1H-quinolin-2-one metabolite formation at 10 uM preincubated with NADPH for 10 mins by LC-MS/MS analysis; type: ADME, Microsome
[10] = Cytotoxicity against human HepG2 cells assessed as reduction in cell viability after 48 hrs by Alamar Blue assay; type: cell-based
[11] = Drug metabolism in ICR mouse liver microsomes assessed as [(1S,2S,4S,5Z)-5-ethylidenequinuclidin-2-yl]-(6-hydroxy-4-quinolyl)methanone metabolite formation at 10 uM preincubated with NADPH for 10 mins by LC-MS/MS analysis; type: ADME, Microsome
[12] = Drug level in ICR mouse liver microsomes treated with 6-Cyclobutoxy-(R)-4-[((1S,2S,4S,5E)-5-ethylidene-1-azabicyclo[2.2.2]octan-2-yl)hydroxymethyl]quinoline at 10 uM preincubated with NADPH for 10 mins and measured after 90 mins by LC-MS/MS analysis; type: ADME, Microsome; details: 1.5 h
[13] = Elimination half life in ICR mouse at 2.5 mg/kg, iv by LC-MS/MS analysis; type: ADME, organism-based; details: in vivo, read-out: beta t1/2 (converted); in short: as §1
[14] = Drug level in ICR mouse liver microsomes treated with 6-Cyclobutoxy-(R)-4-[((1S,2S,4S,5Z)-5-ethylidene-1-azabicyclo-[2.2.2]octan-2-yl)hydroxymethyl]quinoline at 10 uM preincubated with NADPH for 10 mins and measured after 90 mins by LC-MS/MS analysis; type: ADME, Microsome; details: 1.5 h
[15] = Drug metabolism in ICR mouse liver microsomes assessed as (2S,3S,4S,5R,6R)-6-[[4-[(R)-[(1S,2S,4S,5Z)-5-ethylidenequinuclidin-2-yl]-hydroxy-methyl]-6-quinolyl]oxy]-3,4,5-trihydroxy-tetrahydropyran-2-carboxylic acid metabolite formation at 10 uM preincubated with NADPH for 10 mins by LC-MS/MS analysis; type: ADME, Microsome
[16] = Drug metabolism in ICR mouse liver microsomes at 10 uM preincubated with NADPH for 10 mins and measured after 60 mins by LC-MS/MS analysis; type: ADME, Microsome; details: read-out: Drug metabolism
[17] = Clearance in ICR mouse at 2.5 mg/kg, iv by LC-MS/MS analysis; type: ADME, organism-based; details: in vivo; in short: as §1
[18] = Tmax in ICR mouse at 25 mg/kg, po via bolus administration by LC-MS/MS analysis; type: ADME, organism-based; details: in vivo; in short: as §2
[19] = Tmax in ICR mouse at 2.5 mg/kg, iv by LC-MS/MS analysis; type: ADME, organism-based; details: in vivo; in short: as §3
[20] = Drug metabolism in ICR mouse liver microsomes assessed as [6-(cyclobutoxy)-4-quinolyl]-[(1S,2S,4S,5Z)-5-(2-hydroxyethylidene)quinuclidin-2-yl]methanone metabolite formation at 10 uM preincubated with NADPH for 10 mins by LC-MS/MS analysis; type: ADME, Microsome
[21] = system: Streptococcus pneumoniae D39; assay: Inhibition of wild-type Streptococcus pneumoniae D39 ATP synthase atpE assessed as intracellular pH at 10 uM measured at 5 mins intervals by pH-sensitive GFP-based fluorescence assay (reference value: 7.34 +/- 0.04); type: cell-based
In short: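 S. pneumoniae D39 WT and isogenic atpE G142C or G145A mutants carry a plasmid-borne ratiometric pH-sensitive GFP biosensor. Cells are in PBS pH 7.2 with 10 mM glucose and are treated with compound, DMSO (0.5% v/v) or CCCP (10 µM). Intracellular pH is read immediately and at 5-min intervals. Two independent experiments, each in triplicate.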

Streptococcus pneumoniae [22] = assay: Antibacterial activity against amoxicillin/penicillin/chloramphenicol/erythromycin/meropenem/cefotaxime-resistant Streptococcus pneumoniae TH2582 (19A) after 20 hrs by CLSI-based microdilution method; type: functional
Streptococcus pneumoniae [23] = assay: Antibacterial activity against amoxicillin/penicillin/cefotaxime/erythromycin/tetracycline-resistant Streptococcus pneumoniae TH2784 (19F) after 20 hrs by CLSI-based microdilution method; type: functional
Streptococcus pneumoniae [24] = assay: Antibacterial activity against Streptococcus pneumoniae R6 after 20 hrs by CLSI-based microdilution method; type: functional; details: R6, 20 h
Streptococcus pneumoniae [25] = assay: Antibacterial activity against optochin-resistant Streptococcus pneumoniae R6 expressing atpE G142C mutant after 20 hrs by CLSI-based microdilution method; type: functional; details: R6, 20 h
Streptococcus pneumoniae [26] = assay: Antibacterial activity against amoxicillin/penicillin/erythromycin/ertapenem/moxifloxacin/cefotaxime-resistant Streptococcus pneumoniae TH2889 (6B) after 20 hrs by CLSI-based microdilution method; type: functional
Streptococcus pneumoniae [27] = assay: Bactericidal activity against Streptococcus pneumoniae D39 after 24 hrs; type: functional; details: D39, 24 h
[28] = Mitochondrial toxicity in human HepG2 cells assessed as reduction in cell viability after 24 hrs in presence of galactose by CellTiter-Glo assay; type: cell-based
In short: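 HepG2 cells are grown in DMEM supplemented with 10 mM galactose or 10 mM glucose and treated for 24 h. Viability is read by CellTiter-Glo luminescence. The CC90 is the concentration inhibiting 90% of cell viability, taken from dose–response curves. Oligomycin and tamoxifen serve as controls.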

[29] = Mitochondrial toxicity in human HepG2 cells assessed as reduction in cell viability after 24 hrs in presence of glucose by CellTiter-Glo assay; type: cell-based
In short: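 HepG2 cells grown in DMEM with 10 mM glucose, treated 24 h; viability read by CellTiter-Glo luminescence. Value is the concentration giving 90% loss of viability (CC90) from dose-response curves, top concentration 300 µM.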

Streptococcus pneumoniae [30] = assay: Antibacterial activity against penicillin/erythromycin/meropenem/tetracycline-resistant Streptococcus pneumoniae TH2863 (19F) after 20 hrs by CLSI-based microdilution method; type: functional
Streptococcus pneumoniae [31] = assay: Antibacterial activity against optochin-resistant Streptococcus pneumoniae R6 expressing atpE G145A mutant after 20 hrs by CLSI-based microdilution method; type: functional; details: R6, 20 h
[32] = Elimination half life in human
[33] = system: Staphylococcus epidermidis; assay: Antibacterial activity against Staphylococcus epidermidis; type: functional
[34] = Protein binding in plasma (unknown origin); type: ADME, cell-free; details: read-out: PPB
Enterococcus faecalis = assay: Antibacterial activity against Enterococcus faecalis; type: functional
Streptococcus pneumoniae [35] = assay: Antibacterial activity against Streptococcus pneumoniae; type: functional
In short: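 MIC read per CLSI guidelines as the lowest concentration giving complete inhibition of visible growth. The main screen used strain D39. A further panel covered drug-sensitive, multidrug-resistant and optochin-resistant strains, including R6 carrying atpE point mutations G142C or G145A made by a PCR-based approach.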

Staphylococcus aureus = assay: Antibacterial activity against Staphylococcus aureus; type: functional
[36] = Cmax in human; type: ADME

| SMILES | half-life [1] | AUC(0-t) [2] | bioavailability [3] | Cmax [4] | Cmax [5] | MIC (Streptococcus pneumoniae [6]) | AUC(0-t) [7] | Vd [8] | CC50 at 48 h [10] | half-life [13] | metabolised at 1 h, 10 µM [16] | clearance [17] | Tmax [18] | Tmax [19] | also measured |
| --- | --- | --- | --- | --- | --- | --- | --- | --- | --- | --- | --- | --- | --- | --- | --- |
| C/C=C1\C[N@]2CC[C@H]1C[C@H]2[C@H](O)c1ccnc2ccc(OC3CCC3)cc12 | 41.4 min | 235 ng·h/mL | 13.6% | 207 ng/mL | 521 ng/mL | 1.4 µM (≈ 0.51 µg/mL) | 319 ng·h/mL | 6.3 L/kg | 59 µM | 25.2 min | 99.8% | 172 mL/min/kg | 15 min | 1.98 min | Drug metabolism [9]: Metabolite_Detected; Drug metabolism [11]: Metabolite_Detected; Drug uptake [12]: Active; Drug uptake [14]: Active; Drug metabolism [15]: Metabolite_Detected; Drug metabolism [20]: Metabolite_Detected |
| N#CC(C#N)=NNc1cccc(Cl)c1 | – | – | – | – | – | – | – | – | – | – | – | – | – | – | pH [21]: 5.43 |
| CCOc1ccc2nccc([C@@H](O)[C@@H]3C[C@@H]4CCN3C[C@@H]4CC)c2c1 [ETHYLHYDROCUPREINE] | 60 min | 144 ng·h/mL | 109% | 639 ng/mL | 375 ng/mL | 6 to 12 µM (≈ 2.04 to 4.09 µg/mL) | 1570 ng·h/mL | 12.7 L/kg | > 100 µM | 31.8 min | 87% | 274 mL/min/kg | 30 min | 1.98 min | MIC (Streptococcus pneumoniae [22]): 2 µg/mL (≈ 5.87 µM); MIC (Streptococcus pneumoniae [23]): 2 µg/mL (≈ 5.87 µM); MIC (Streptococcus pneumoniae [24]): 2 µg/mL (≈ 5.87 µM); MIC (Streptococcus pneumoniae [25]): 64 µg/mL (≈ 188 µM); MIC (Streptococcus pneumoniae [26]): 2 µg/mL (≈ 5.87 µM); MBC (Streptococcus pneumoniae [27]): 4 µg/mL (≈ 11.7 µM); CC90 at 24 h [28]: 300 µM; CC90 at 24 h [29]: 300 µM; MIC (Streptococcus pneumoniae [30]): 4 to 8 µg/mL (≈ 11.7 to 23.5 µM); MIC (Streptococcus pneumoniae [31]): 16 µg/mL (≈ 47 µM) |
| O[C@@H](c1cc(C(F)(F)F)nc2c(C(F)(F)F)cccc12)[C@H]1CCCCN1 [(S,R)-MEFLOQUINE] | – | – | – | – | – | – | – | – | – | – | – | – | – | – | half-life [32]: 20 days; MIC [33]: 16 µg/mL (≈ 42.3 µM); fraction unbound [34]: < 0.02; MIC (Enterococcus faecalis): 16 µg/mL (≈ 42.3 µM); MIC (Streptococcus pneumoniae [35]): 0.4 to 0.8 µg/mL (≈ 1.06 to 2.11 µM); MIC (Staphylococcus aureus): 16 µg/mL (≈ 42.3 µM); Cmax [36]: 50 ng/mL |
